Data reported in ChEMBL document CHEMBL1154396, “1-(5-Carboxyindol-1-yl)propan-2-ones as inhibitors of human cytosolic phospholipase A2alpha: synthesis and properties of bioisosteric benzimidazole, benzotriazole and indazole analogues” (Bioorg Med Chem Lett, 2009).
Converted amounts (≈) assume the structure as drawn.

Columns and labels:
[1] = Thermodynamic solubility in sodium phosphate buffer at pH 7.4; assay type: physicochemical
In short: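 Thermodynamic method: solid compound suspended in sodium phosphate buffer pH 7.4, sonicated 10 min, then shaken 20 h at room temperature. Undissolved material removed by centrifugation, and dissolved concentration in the aqueous phase measured by HPLC.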

Liver microsomes = experiment: Metabolic stability in rat liver microsomes; assay type: ADME, Microsome
In short: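 Rat liver microsomes incubated aerobically with test compound, with and without NADPH, stopped after 30 min. Parent remaining in the NADPH incubation quantified by reversed-phase HPLC with UV detection against the NADPH-free reference incubation and given as percent remaining. Main metabolite structure confirmed by LC/MS. Mean of at least two independent determinations.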

[2] = target: T1, Cytosolic phospholipase A2 (Homo sapiens, UniProt P47712); experiment: Inhibition of cPLA2 in human platelets assessed as arachidonic acid release
T1 sequence (P47712 whole entry): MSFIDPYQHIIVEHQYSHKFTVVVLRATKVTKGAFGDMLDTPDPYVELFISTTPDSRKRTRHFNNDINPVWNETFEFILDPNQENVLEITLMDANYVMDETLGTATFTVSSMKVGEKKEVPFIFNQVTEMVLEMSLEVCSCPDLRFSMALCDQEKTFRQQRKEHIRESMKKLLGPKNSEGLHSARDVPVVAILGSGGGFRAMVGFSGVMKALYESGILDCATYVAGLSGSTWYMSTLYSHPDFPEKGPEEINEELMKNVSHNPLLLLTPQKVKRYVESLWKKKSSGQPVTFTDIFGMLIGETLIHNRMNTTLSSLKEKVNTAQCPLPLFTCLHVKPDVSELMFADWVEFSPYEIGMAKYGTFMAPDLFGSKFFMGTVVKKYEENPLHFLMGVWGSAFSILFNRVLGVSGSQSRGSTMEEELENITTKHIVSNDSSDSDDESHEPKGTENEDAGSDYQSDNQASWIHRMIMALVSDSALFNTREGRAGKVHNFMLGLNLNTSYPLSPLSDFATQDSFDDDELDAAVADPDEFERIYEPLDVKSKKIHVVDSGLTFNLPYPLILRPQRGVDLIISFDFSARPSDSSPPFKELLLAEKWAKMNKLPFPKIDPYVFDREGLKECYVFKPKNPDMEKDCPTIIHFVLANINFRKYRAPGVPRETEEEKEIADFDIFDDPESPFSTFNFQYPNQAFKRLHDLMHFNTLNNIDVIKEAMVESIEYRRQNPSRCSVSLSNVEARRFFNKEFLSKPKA
In short: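 cPLA2α purified from human platelets; substrate covesicles of 1-stearoyl-2-arachidonoyl-sn-glycero-3-phosphocholine (SAPC) with 1,2-dioleoyl-sn-glycerol (DOG). Arachidonic acid released from SAPC after 60 min incubation quantified by reversed-phase HPLC, UV 200 nm; inhibition from release with vs without compound. IC50 values are means of at least two independent determinations.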

| SMILES | solubility thermodynamic [1] [µg/mL] | Stability (Liver microsomes) [%] | IC50 [2] [nM] |
| --- | --- | --- | --- |
| CCCCCCCCc1ccc(OCC(=O)Cn2ncc3ccc(C(=O)O)cc32)cc1 | 5 (≈ 11.8 µM) | 36 | 26 |
| CCCCCCCCc1ccc(OCC(=O)Cn2cnc3ccc(C(=O)O)cc32)cc1 | 7 (≈ 16.6 µM) | 40 | 85 |
| CCCCCCCCc1ccc(OCC(=O)Cn2ccc3ccc(C(=O)O)cc32)cc1 | < 1 | 39 |  |
| CCCCCCCCc1ccc(OCC(=O)Cn2nnc3ccc(C(=O)O)cc32)cc1 | 2 (≈ 4.72 µM) | 44 | 16 |
| CCCCCCCCc1ccc(OCC(=O)Cn2cnc3cc(C(=O)O)ccc32)cc1 | 22 (≈ 52.1 µM) | 49 | 150 |
| CCCCCCCCc1ccc(OCC(=O)Cn2nnc3cc(C(=O)O)ccc32)cc1 | < 1 | 43 | 26 |
| CCCCCCCCc1ccc(OCC(=O)Cn2ncc3cc(C(=O)O)ccc32)cc1 | < 1 | 64 | 5 |
